In ChEMBL document CHEMBL3286358, “Biological evaluation of tanshindiols as EZH2 histone methyltransferase inhibitors” (Bioorg Med Chem Lett, 2014):
Values belong to the compound of their own block, whether it stands above or below them. Activity calls are given as the source filed them. The rule behind the calls is not given here.

What was measured:
EZH2/SUZ12/EED complex = EZH2/SUZ12/EED complex (Homo sapiens, UniProt O75530+Q15022+Q15910); test: (§1) Inhibition of EZH2 histone methyltransferase activity in EZH2/SUZ12/EED protein complex (unknown origin) using histone H3 peptide/S-adenosylmethionine as substrate after 2 hrs by TR-FRET assay
[1] = target: EZH2/SUZ12/EED complex (Homo sapiens) (UniProt Q15910+O75530+Q15022); test: as §1
PC-3 = test: Cytotoxicity against human PC3 cells assessed as growth inhibition after 72 hrs by WST-1 assay; assay type: functional; conditions: PC-3, 72 h
Outline: (§2)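 Growth inhibition of tumour lines read by WST-1 viability assay. GI50 taken as the half-maximal growth-inhibitory concentration.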

T98G = test: Cytotoxicity against human T98G cells assessed as growth inhibition after 72 hrs by WST-1 assay; assay type: functional; outline: as §2
[2] = Cytotoxicity against human U2932 cells assessed as growth inhibition after 72 hrs by WST-1 assay; assay type: functional; conditions: U2932, 72 h; outline: as §2
[3] = Cytotoxicity against human U87MG cells assessed as growth inhibition after 72 hrs by WST-1 assay; assay type: functional, U-87MG ATCC; conditions: U-87 MG; outline: as §2
A549 = test: Cytotoxicity against human A549 cells assessed as growth inhibition after 72 hrs by WST-1 assay; assay type: functional; conditions: A549, 72 h; outline: as §2
Daudi = test: Cytotoxicity against human Daudi cells assessed as growth inhibition after 72 hrs by WST-1 assay; assay type: functional; outline: as §2
[4] = Cytotoxicity against human Pfeiffer cells expressing EZH2 […] mutant assessed as growth inhibition after 72 hrs by WST-1 assay; assay type: functional; outline: as §2
Pfeiffer [5] = test: Induction of apoptosis in human Pfeiffer cells assessed as increase in cleaved PARP level at 1 to 3 uM after 72 hrs by Western blotting analysis; assay type: functional, cell-based
Outline: (§3)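 Pfeiffer cells treated 72 h. Lysates analysed by Western blot for apoptosis markers.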

[6] = Cell cycle arrest in human Pfeiffer cells assessed as accumulation at sub-G1 phase at 1 uM after 72 hrs (reference value: 9%); assay type: functional, cell-based
Outline: (§4)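 Pfeiffer cells (DLBCL carrying EZH2 A677G) exposed 72 h to 1, 2.5 or 5 µM, with untreated control. DNA content histograms are gated as M1 sub-G1, M2 G1, M3 S and M4 G2/M. Values are the percentage of cells in each gate.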

[7] = Cell cycle arrest in human Pfeiffer cells assessed as accumulation at G1 phase at 5 uM after 72 hrs (reference value: 59%); assay type: functional, cell-based; outline: as §4
Pfeiffer [8] = test: Induction of apoptosis in human Pfeiffer cells assessed as DNA content at 1 to 5 uM after 72 hrs by DAPI staining-based analysis; assay type: functional, cell-based; outline: as §4
[9] = target: Histone-lysine N-methyltransferase EZH2 (Homo sapiens) (UniProt Q15910); conditions: 3 uM
Pfeiffer [10] = test: Induction of apoptosis in human Pfeiffer cells assessed as increase in cleaved caspase-7 level at 1 to 3 uM after 72 hrs by Western blotting analysis; assay type: functional, cell-based; outline: as §3
[11] = Cell cycle arrest in human Pfeiffer cells assessed as accumulation at G2/M phase at 2.5 uM after 72 hrs (reference value: 10%); assay type: functional, cell-based; outline: as §4
[12] = target: EZH2/SUZ12/EED/RBBP7/RBBP4; test: Competitive inhibition of EZH2 histone methyltransferase activity in EZH2/SUZ12/EED/RbAp46/48 (unknown origin) using histone H3 peptide/varying concentration of S-adenosylmethionine as substrate after 2 hrs by Lineweaver-Burk plot analysis; assay type: protein-complex assay, Homo sapiens
Outline: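 PRC2 complex (EZH2, EED, SUZ12, RbAp46/48) as enzyme. Histone H3 peptide fixed at 150 nM, SAM varied. Inhibitor at 0, 0.625, 1.25 and 2.5 µM.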

[13] = Cell cycle arrest in human Pfeiffer cells assessed as accumulation at sub-G1 phase at 5 uM after 72 hrs (reference value: 9%); assay type: functional, cell-based; outline: as §4
Pfeiffer [14] = test: Induction of apoptosis in human Pfeiffer cells assessed as increase in cleaved caspase-3 level at 1 to 3 uM after 72 hrs by Western blotting analysis; assay type: functional, cell-based; outline: as §3
[15] = Cell cycle arrest in human Pfeiffer cells assessed as accumulation at G1 phase at 1 uM after 72 hrs (reference value: 59%); assay type: functional, cell-based; outline: as §4
[16] = Cell cycle arrest in human Pfeiffer cells assessed as accumulation at S phase at 5 uM after 72 hrs (reference value: 21%); assay type: functional, cell-based; outline: as §4
[17] = Cell cycle arrest in human Pfeiffer cells assessed as accumulation at S phase at 2.5 uM after 72 hrs (reference value: 21%); assay type: functional, cell-based; outline: as §4
[18] = Inhibition of EZH2 histone methyltransferase […] mutant in EZH2/SUZ12/EED/RbAp46/48 protein complex (unknown origin) using histone H3 peptide/S-adenosylmethionine as substrate after 2 hrs by Lineweaver-Burk plot analysis; design: species or system Homo sapiens
Outline: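 EZH2 A677G mutant activity measured with inhibitor at 0, 0.625, 1.25 and 2.5 µM. Inhibition mode analysed by Lineweaver–Burk plot.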

[19] = Cell cycle arrest in human Pfeiffer cells assessed as accumulation at G1 phase at 2.5 uM after 72 hrs (reference value: 59%); assay type: functional, cell-based; outline: as §4
[20] = Cell cycle arrest in human Pfeiffer cells assessed as accumulation at S phase at 1 uM after 72 hrs (reference value: 21%); assay type: functional, cell-based; outline: as §4
[21] = Cell cycle arrest in human Pfeiffer cells assessed as accumulation at G2/M phase at 5 uM after 72 hrs (reference value: 10%); assay type: functional, cell-based; outline: as §4
[22] = Cell cycle arrest in human Pfeiffer cells assessed as accumulation at G2/M phase at 1 uM after 72 hrs (reference value: 10%); assay type: functional, cell-based; outline: as §4
[23] = Cell cycle arrest in human Pfeiffer cells assessed as accumulation at sub-G1 phase at 2.5 uM after 72 hrs (reference value: 9%); assay type: functional, cell-based; outline: as §4
[24] = target: Histone-lysine N-methyltransferase EZH2 (Homo sapiens) (UniProt Q15910); conditions: 3 uM; remark: listed apart in the source
[25] = target: Histone-lysine N-methyltransferase EZH2 (Homo sapiens) (UniProt Q15910); conditions: 1 to 3 uM

Chain of EZH2/SUZ12/EED complex (Q15910 whole entry): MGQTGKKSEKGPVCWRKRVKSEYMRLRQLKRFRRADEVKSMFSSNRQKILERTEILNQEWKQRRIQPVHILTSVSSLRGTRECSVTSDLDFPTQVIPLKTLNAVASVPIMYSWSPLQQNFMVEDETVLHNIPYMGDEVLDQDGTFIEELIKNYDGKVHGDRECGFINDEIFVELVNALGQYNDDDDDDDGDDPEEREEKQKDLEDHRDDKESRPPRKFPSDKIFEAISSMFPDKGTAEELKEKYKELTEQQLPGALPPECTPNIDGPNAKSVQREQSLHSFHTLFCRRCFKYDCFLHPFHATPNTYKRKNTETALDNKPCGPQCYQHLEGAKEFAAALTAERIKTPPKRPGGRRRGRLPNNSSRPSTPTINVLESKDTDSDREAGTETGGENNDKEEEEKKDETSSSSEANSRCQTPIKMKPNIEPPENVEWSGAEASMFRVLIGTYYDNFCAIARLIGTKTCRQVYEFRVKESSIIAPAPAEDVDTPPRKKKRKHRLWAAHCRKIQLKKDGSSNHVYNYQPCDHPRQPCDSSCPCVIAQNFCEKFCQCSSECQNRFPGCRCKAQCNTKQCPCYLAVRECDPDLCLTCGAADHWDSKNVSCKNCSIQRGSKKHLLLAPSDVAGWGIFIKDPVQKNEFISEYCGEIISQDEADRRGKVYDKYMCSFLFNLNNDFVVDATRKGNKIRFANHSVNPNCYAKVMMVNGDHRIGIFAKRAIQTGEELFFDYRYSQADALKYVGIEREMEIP
Chain of EZH2/SUZ12/EED complex (O75530 whole entry): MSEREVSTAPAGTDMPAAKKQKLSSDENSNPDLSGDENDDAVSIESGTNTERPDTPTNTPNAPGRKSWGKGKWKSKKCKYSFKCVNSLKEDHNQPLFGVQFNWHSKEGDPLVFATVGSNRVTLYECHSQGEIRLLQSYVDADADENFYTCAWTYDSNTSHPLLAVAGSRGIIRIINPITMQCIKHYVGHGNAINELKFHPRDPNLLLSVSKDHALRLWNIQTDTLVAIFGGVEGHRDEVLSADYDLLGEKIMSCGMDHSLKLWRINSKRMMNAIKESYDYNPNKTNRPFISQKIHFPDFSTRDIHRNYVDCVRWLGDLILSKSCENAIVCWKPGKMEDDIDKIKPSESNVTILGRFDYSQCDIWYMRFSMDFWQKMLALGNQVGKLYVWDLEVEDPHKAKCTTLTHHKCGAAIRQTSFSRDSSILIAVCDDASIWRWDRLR
Chain of EZH2/SUZ12/EED complex (Q15022 whole entry): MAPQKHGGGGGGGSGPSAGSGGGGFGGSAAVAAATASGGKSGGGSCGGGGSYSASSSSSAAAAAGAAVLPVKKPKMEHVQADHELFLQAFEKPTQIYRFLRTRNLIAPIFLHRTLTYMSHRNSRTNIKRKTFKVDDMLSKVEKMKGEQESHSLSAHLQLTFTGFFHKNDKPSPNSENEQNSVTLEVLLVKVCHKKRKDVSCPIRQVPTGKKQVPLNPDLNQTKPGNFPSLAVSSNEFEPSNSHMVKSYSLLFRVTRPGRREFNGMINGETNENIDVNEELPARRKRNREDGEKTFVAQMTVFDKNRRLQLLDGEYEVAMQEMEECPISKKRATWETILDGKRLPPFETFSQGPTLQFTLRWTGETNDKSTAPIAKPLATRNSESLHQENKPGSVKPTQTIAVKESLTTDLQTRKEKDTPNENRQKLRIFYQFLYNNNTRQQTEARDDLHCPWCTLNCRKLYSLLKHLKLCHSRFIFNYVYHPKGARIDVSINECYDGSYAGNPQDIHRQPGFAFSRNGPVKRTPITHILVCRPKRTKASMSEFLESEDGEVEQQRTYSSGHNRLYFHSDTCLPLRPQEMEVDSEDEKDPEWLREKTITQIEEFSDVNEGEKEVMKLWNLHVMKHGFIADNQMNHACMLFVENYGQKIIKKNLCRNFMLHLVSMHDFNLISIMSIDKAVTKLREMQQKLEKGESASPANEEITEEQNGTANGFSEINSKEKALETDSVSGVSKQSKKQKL
Chain of Histone-lysine N-methyltransferase EZH2 (Homo sapiens) (Q15910 whole entry, looked up): as the sequence (Q15910 whole entry) above
Chain of EZH2/SUZ12/EED complex (Homo sapiens) (O75530 2-441 partner limits assumed): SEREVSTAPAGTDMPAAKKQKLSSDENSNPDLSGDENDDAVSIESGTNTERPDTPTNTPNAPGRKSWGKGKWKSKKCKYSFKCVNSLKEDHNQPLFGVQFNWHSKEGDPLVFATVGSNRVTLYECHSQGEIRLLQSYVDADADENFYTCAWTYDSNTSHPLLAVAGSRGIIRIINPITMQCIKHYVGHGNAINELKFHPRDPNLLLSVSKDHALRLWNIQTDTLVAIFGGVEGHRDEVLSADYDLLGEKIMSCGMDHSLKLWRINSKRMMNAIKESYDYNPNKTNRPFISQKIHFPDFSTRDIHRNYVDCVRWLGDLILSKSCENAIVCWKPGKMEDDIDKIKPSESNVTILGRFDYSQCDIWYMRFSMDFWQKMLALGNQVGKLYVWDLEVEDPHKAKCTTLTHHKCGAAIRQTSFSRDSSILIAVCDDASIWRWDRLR
Chain of EZH2/SUZ12/EED complex (Homo sapiens) (Q15022 whole entry partner): as the sequence (Q15022 whole entry) above
Chain of EZH2/SUZ12/EED complex (Homo sapiens) (Q15910 whole entry): as the sequence (Q15910 whole entry) above

IC50 (EZH2/SUZ12/EED complex): 28.1 µM
inhibition [1]: Dose-dependent effect
Structure (SMILES): Cc1coc2c1C(=O)C(=O)c1c-2ccc2c1CCCC2(C)C [TANSHINONE IIA]

IC50 (EZH2/SUZ12/EED complex): 0.52 µM
inhibition [1]: Dose-dependent effect
Structure (SMILES): Cc1coc2c1C(=O)C(=O)c1c-2ccc2c1CC[C@H](O)[C@]2(C)O

Structure (SMILES): CC[C@H](C)n1cc(C)c2c(C(=O)NCc3c(C)cc(C)[nH]c3=O)cc(-c3ccc(N4CCNCC4)nc3)cc21 [GSK2816126]
GI50 (PC-3): 9.4 µM
GI50 (T98G): 12.6 µM
GI50 [2]: 6.7 µM
GI50 [3]: 28.5 µM
GI50 (A549): 18.7 µM
GI50 (Daudi): 11.2 µM
GI50 [4]: 0.18 µM

IC50 (EZH2/SUZ12/EED complex): 9.6 µM
inhibition [1]: Dose-dependent effect
Structure (SMILES): COC(=O)[C@@]1(C)CCCc2c1ccc1c2C(=O)C(=O)c2c(C)coc2-1 [METHYL TANSHINONATE]

IC50 (EZH2/SUZ12/EED complex): 4.8 µM
inhibition [1]: Dose-dependent effect
Structure (SMILES): Cc1coc2c1C(=O)C(=O)c1c-2ccc2c1CCCC2(C)CO (configuration not stated) [TANSHINONE IIB]

IC50 (EZH2/SUZ12/EED complex): 8.9 µM
inhibition [1]: Dose-dependent effect
Structure (SMILES): Cc1coc2c1C(=O)C(=O)c1c-2ccc2c(C)cccc12 [TANSHINONE I]

inhibition [9]: 50%
Ki [12]: 0.194 µM
IC50 (EZH2/SUZ12/EED complex): 0.55 µM
inhibition [1]: Dose-dependent effect
Ki [18]: 0.176 µM
inhibition [24]: 50%
inhibition [25]: Active
Structure (SMILES): Cc1coc2c1C(=O)C(=O)c1c-2ccc2c1CC[C@@H](O)[C@]2(C)O
Activity (Pfeiffer [5]): Active
GI50 (PC-3): 4 µM
Activity [6]: 11%
Activity [7]: 41%
Activity (Pfeiffer [8]): Active
Activity (Pfeiffer [10]): Active
Activity [11]: 11%
GI50 (T98G): 6 µM
Activity [13]: 21%
Activity (Pfeiffer [14]): Active
Activity [15]: 58%
Activity [16]: 29%
GI50 [2]: 9.5 µM
Activity [17]: 24%
GI50 [3]: 5.7 µM
Activity [19]: 51%
Activity [20]: 20%
Activity [21]: 7%
GI50 (A549): 4.2 µM
GI50 (Daudi): 10.6 µM
Activity [22]: 11%
Activity [23]: 13%
GI50 [4]: 1.5 µM
